The values that follow come from ChEMBL document CHEMBL1136577, “Synthesis of 6-formyl-pyridine-2-carboxylate derivatives and their telomerase inhibitory activities” (Bioorg Med Chem Lett, 2003).

For experiment [1], the target named is Telomerase reverse transcriptase (Homo sapiens, UniProt O14746). The experiment in a line: In vitro inhibitory activity of compound against telomerase. The essentials: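 Telomerase activity was measured by TRAP assay. Extension products were resolved on 10% nondenaturing polyacrylamide gel, stained with SYBR Green, and band intensity quantified by image analysis. IC50 was derived from the reduction in product signal.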
Telomerase reverse transcriptase, sequence (O14746 whole entry): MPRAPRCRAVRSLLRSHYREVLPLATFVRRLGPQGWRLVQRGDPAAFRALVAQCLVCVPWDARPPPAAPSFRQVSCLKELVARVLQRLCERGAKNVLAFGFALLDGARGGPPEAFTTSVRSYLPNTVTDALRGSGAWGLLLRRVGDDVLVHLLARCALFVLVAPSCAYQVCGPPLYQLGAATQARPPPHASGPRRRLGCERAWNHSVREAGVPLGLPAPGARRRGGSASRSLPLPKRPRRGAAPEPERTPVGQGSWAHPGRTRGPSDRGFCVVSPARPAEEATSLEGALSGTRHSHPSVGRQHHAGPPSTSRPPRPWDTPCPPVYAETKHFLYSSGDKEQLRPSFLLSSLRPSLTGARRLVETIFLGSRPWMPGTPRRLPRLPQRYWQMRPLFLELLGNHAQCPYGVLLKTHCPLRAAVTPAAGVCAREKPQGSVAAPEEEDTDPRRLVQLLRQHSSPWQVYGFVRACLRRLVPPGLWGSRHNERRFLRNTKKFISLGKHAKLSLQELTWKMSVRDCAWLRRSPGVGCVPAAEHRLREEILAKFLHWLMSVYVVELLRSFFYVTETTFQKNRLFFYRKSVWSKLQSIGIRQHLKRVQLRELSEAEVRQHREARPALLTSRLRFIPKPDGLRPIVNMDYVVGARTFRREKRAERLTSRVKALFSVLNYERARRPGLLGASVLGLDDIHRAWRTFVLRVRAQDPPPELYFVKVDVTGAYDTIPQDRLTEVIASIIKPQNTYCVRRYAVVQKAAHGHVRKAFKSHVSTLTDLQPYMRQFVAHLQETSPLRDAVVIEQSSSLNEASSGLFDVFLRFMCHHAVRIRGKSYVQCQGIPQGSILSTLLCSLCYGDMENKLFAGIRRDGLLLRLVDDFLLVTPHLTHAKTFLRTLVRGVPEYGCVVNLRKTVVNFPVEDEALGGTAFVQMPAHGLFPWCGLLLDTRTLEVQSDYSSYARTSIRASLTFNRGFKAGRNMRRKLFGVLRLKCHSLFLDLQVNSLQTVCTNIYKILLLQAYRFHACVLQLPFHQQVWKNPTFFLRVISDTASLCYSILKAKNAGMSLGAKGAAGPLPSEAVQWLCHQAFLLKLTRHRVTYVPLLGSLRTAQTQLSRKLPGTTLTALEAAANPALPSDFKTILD

The next experiment concerns A549. The experiment in a line: In vitro antiproliferative activity of compound against […] (human lung caner ) cell line was determined by SRB assay. The format is functional, cell-based. The method, boiled down:
(§1)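 Cells grown for 3 days with compound, then growth read by sulforhodamine B (SRB) staining. IC50 taken as the dose giving 50% growth inhibition of the cultured cells.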

The subject of a further experiment is CAKI-2. The experiment in a line: In vitro antiproliferative activity of compound against Caki-2 (human renal caner ) cell line was determined by SRB assay. In kind it is functional, cell-based. The method, boiled down:
as §1

The next experiment relates to HEC-1B cell line. The experiment in a line: In vitro antiproliferative activity of compound against HEC-1-B (human endometrical caner ) cell line was determined by SRB assay. In kind it is functional, cell-based. The essentials: as §1
The next experiment concerns HL-60. The experiment in a line: In vitro antiproliferative activity of compound against HL-60 (human assay. In kind it is functional, cell-based. The method, boiled down:
as §1

The subject of the next experiment is HT-29. The experiment in a line: In vitro antiproliferative activity of compound against HT-29 (human colon caner ) cell line aws determined by SRB assay. In kind it is functional, cell-based. The method, boiled down: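 Human tumour cell lines exposed to compound for 3 days, with growth measured by sulforhodamine B (SRB) staining. IC50 is the concentration that inhibits growth of 50% of the cultured cells.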

In experiment [1], `O=Cc1cccc(C(=O)Sc2ccc(F)c(F)c2)n1` yielded an IC50 of 69 µM. For `Cc1ccccc1SC(=O)c1cccc(C=O)n1`, in experiment [1], the IC50 was above 100 µM. `O=Cc1cccc(C(=O)Sc2c(Cl)cc(Cl)cc2Cl)n1`: the IC50 in experiment [1] was found to be 50 µM. Regarding `COc1cccc(SC(=O)c2cccc(C=O)n2)c1`, the midpoint of inhibition in experiment [1], the IC50, lay at 76 µM. This IC50 lies about 1.5-fold higher than the previous one. Take `O=Cc1cccc(C(=O)Nc2ccc(Cl)c(Cl)c2)n1`: in experiment [1], the IC50 is above 100 µM. Regarding `O=Cc1cccc(C(=O)Sc2ccccc2Cl)n1`, in experiment [1], the 50% inhibitory concentration (IC50) stood at 84 µM. In experiment [1], `O=Cc1cccc(C(=O)Sc2ccc(F)cc2)n1` yielded an IC50 of 64 µM.

`O=Cc1cccc(C(=O)Sc2ccc(Cl)cc2)n1` gave an IC50 in experiment [1] of 33 µM. This IC50 lies about 1.9-fold lower than the previous one. `O=Cc1cccc(C(=O)Sc2c(Cl)cccc2Cl)n1`: the IC50 in experiment [1] came out at 79 µM. For the compound `COc1ccccc1SC(=O)c1cccc(C=O)n1`, in experiment [1], the IC50 is above 100 µM.

In the case of `O=Cc1cccc(C(=O)Sc2ccc(Cl)c(Cl)c2)n1`, the IC50 was 56.9 µM in the experiment with A549; above 300 µM in the experiment with CAKI-2; 56.4 µM in the experiment with HEC-1B cell line; 13 µM in the experiment on HL-60; 24 µM in experiment [1].

In turn, `O=Cc1cccc(C(=O)Sc2cc(Cl)cc(Cl)c2)n1` registered a half-maximal inhibitory concentration (IC50) in experiment [1] of 64 µM.

`COc1ccc(SC(=O)c2cccc(C=O)n2)cc1` gave an IC50 in experiment [1] of 91 µM. As for `Cc1cccc(SC(=O)c2cccc(C=O)n2)c1`, inhibition in experiment [1] was half-maximal at 76 µM (IC50).

`N#Cc1ccc(C=O)nc1SCc1c(Cl)cccc1Cl`: the 50% inhibitory concentration (IC50) with A549 was above 300 µM; with CAKI-2, above 300 µM; with HEC-1B cell line it was 175 µM; in the experiment on HL-60, 26.7 µM; in experiment [1], 77 µM. As for `O=Cc1cccc(C(=O)Sc2ccc([N+](=O)[O-])cc2)n1`, in experiment [1], the IC50 stood at 75 µM. In other words, the double-digit micromolar range. On the same count and under the same terms, then `O=Cc1cccc(C(=O)Oc2ccc(Cl)c(Cl)c2)n1`, with above 100 µM; and `Cc1ccc(SC(=O)c2cccc(C=O)n2)cc1`, with above 100 µM; and `O=Cc1cccc(C(=O)Sc2cc(Cl)ccc2Cl)n1`, with 68 µM.

Turning to `CC[C@@]1(O)C(=O)OCc2c1cc1n(c2=O)Cc2cc3ccccc3nc2-1` [CAMPTOTHECIN], the IC50 with A549 is 2.53 µM; in the experiment with CAKI-2 it was 3.96 µM; in the experiment on HEC-1B cell line, 8.64 µM; in the experiment with HL-60, 0.066 µM; in the experiment with HT-29 it was 1.4 µM. `CC(=O)Nc1ccc(SC(=O)c2cccc(C=O)n2)cc1` came in with a concentration for half-maximal inhibition (IC50) in experiment [1] above 100 µM.

Turning to `O=Cc1cccc(C(=O)Sc2cccc(Cl)c2)n1`, the IC50 in experiment [1] came out at 79 µM. In other words, the double-digit micromolar range.

Take `O=Cc1cccc(C(=O)Sc2ccc(Br)cc2)n1`: the IC50 in experiment [1] stood at 56 µM.
